Assay outcomes as filed in PubChem.
IDH1 R132H inh: inhibitors of human IDH1 R132H; O75874; IDH1 R132H reductase, diaphorase/resazurin fluorescence, 60 min; inhibition, % at 10 µM; actives 0.18% (n = 70,000); in the data active = inhibition above about 34%; inconclusive = no clear call, values can overlap the other calls; inactive = below about 11%;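 also: 0% = DMSO and 100% = no enzyme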
GASC1 inh: inhibitors of human demethylase GASC-1 KDM4C. Q9H3R0. GST-KDM4C 2-372, H3K9me3 peptide, LANCE TR-FRET. inhibition, % at 12.5 µM. actives 0.15% (n = 96,000);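 active = mean replicate inhibition above about 25%, with at least 55% of replicates also reaching it, limit read from the data, passing the limit was not always enough; inconclusive = only one of those two conditions met; inactive = neither condition met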
Target sequence (Q9H3R0 2-372 limits assumed): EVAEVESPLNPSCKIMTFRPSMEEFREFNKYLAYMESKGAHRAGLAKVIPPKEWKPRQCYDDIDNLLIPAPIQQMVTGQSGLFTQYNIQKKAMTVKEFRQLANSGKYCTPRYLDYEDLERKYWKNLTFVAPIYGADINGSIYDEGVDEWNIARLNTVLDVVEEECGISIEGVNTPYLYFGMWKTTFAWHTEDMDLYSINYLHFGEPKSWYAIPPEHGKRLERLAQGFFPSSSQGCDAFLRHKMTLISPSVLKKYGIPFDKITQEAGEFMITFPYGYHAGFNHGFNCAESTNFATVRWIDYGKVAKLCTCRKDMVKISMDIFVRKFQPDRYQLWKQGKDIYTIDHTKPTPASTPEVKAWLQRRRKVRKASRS
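reagent = H3K9me3 peptide substrate, Fe(II), 2-oxoglutarate | system = GST-tagged GASC-1 (JMJD2C) catalytic fragment, aa 2-372 | amount = enzyme final amount 10 nM | read-out = Fall in 671/618 emission ratio as inhibition | medium = HEPES buffer, pH 7.5, plus ascorbate | schedule = 30 min reaction, 60 min detection, RT | measured by = LANCE TR-FRET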
T cruzi growth-1: inhibitors of T. cruzi proliferation | T. cruzi beta-gal in NIH3T3, GalScreen luminescence, 90 h | inhibition, % at 8.34 µM | actives 5.9% (n = 77,000) | AID 624255;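 active = mean inhibition above about 93%, with at least 55% of replicates each passing it, limit read from the data, passing the limit was not always enough; inconclusive = only one of those two conditions holds; inactive = neither condition holds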
T cruzi growth-2: inhibitors of T. cruzi proliferation; shares compounds with T cruzi growth-1; T. cruzi beta-gal in NIH3T3, GalScreen luminescence, 90 h; inhibition, % at 8.35 µM; actives 72% (n = 5,600);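 active = mean replicate inhibition above about 95% and at least 55% of replicates individually reaching it, limit read from the data; inconclusive = only one of the two criteria is met; inactive = neither criterion is met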
T cruzi growth-3: inhibitors of T. cruzi proliferation; shares compounds with T cruzi growth-1; T. cruzi beta-gal in NIH3T3, GalScreen luminescence, 90 h; inhibition, % at 2.09 µM; actives 21% (n = 5,600);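 active = mean inhibition above about 95%, with at least 55% of replicates also reaching it, limit read from the data; inconclusive = meets just one of the two conditions; inactive = meets neither condition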;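 also: plate controls were neutral control median for no effect and positive control median for full effect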
3T3 cytotox: kills mouse NIH/3T3 fibroblasts; shares compounds with T cruzi growth-1; NIH/3T3 viability, CellTiter-Glo ATP luminescence, 90 h; cytotoxicity (signal decrease), % at 8.35 µM; actives 14% (n = 5,600); AID 651742;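 active = mean signal decrease across replicates above about 35% based on untreated-well scatter, with enough replicates individually passing, limit read from the data; inconclusive = no rule stated though some were filed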;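 also: 0% = median of neutral control wells and 100% = median of positive control wells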
3T3 cytotox 2: cytotoxicity in mouse NIH/3T3 fibroblasts. shares compounds with T cruzi growth-1. NIH/3T3 viability, CellTiter-Glo ATP luminescence, 90 h. inhibition, % at 24.9 µM. actives 56% (n = 5,600). AID 651744;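 active = mean loss of cell viability signal at or above a set limit, and enough replicates individually reaching it; inconclusive = meets only the mean limit or only the replicate share; inactive = meets neither condition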;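 also: 0% = median of neutral control wells and 100% = median of positive control wells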
Numbers without * were called inactive; ? = inconclusive; . = no result shown. The entries come from a sample that favours hits as a whole.

SMILES	IDH1 R132H inh	GASC1 inh	T cruzi growth-1	T cruzi growth-2	T cruzi growth-3	3T3 cytotox	3T3 cytotox 2
Oc1c(C(Nc2ccccn2)c2cccc(OC3CCCC3)c2)ccc2cccnc12 (stereo unspecified)	1	.	.	.	.	.	.
Cc1cccc(-c2ccc([C@@H]3[C@@H](CO)N4CCCCN(C(=O)c5ccncc5)C[C@@H]34)cc2)c1	.	-1	58	.	.	.	.
C[C@H]1CCCCO[C@H](CN(C)C(=O)Cc2ccccc2)[C@@H](C)CN([C@@H](C)CO)C(=O)c2cc(NC(=O)Nc3ccc4c(c3)OCO4)ccc2O1	1	0	115*	112*	5	-15	3
COc1cc([N+](=O)[O-])ccc1NC(=O)CCN1C(=O)C2C3C=CC(C4CC34)C2C1=O (stereo unspecified)	0	.	.	.	.	.	.
C[C@H](CO)N1C[C@H](C)[C@@H](CN(C)Cc2ccccc2F)Oc2ncc(/C=C/c3ccccc3)cc2C1=O	0	0	120*	108*	87	-22	104*
CCn1c(SCC(=O)c2ccc(Cl)cc2Cl)nnc1-c1cccnc1	0	.	.	.	.	.	.
N#C[C@@H]1[C@H](c2ccc(C3=CCCCC3)cc2)[C@H](CO)N1S(=O)(=O)c1cccc(F)c1	.	-4	103*	102*	43	14	79*
C[C@H](CO)N1C[C@H](C)[C@H](CN(C)S(=O)(=O)c2ccc(Cl)cc2)OCCCC[C@H](C)Oc2ccc(NC(=O)Nc3cccc4ccccc34)cc2C1=O	.	-2	98*	111*	102*	26	?
C[C@@H]1CN([C@@H](C)CO)S(=O)(=O)c2ccc(-c3cncnc3)cc2O[C@@H]1CN(C)Cc1ccc(Oc2ccccc2)cc1	0	0	.	.	.	.	.
COc1ccc(S(=O)(=O)N2CCCCN3[C@H](CO)[C@@H](c4ccc(-c5cccnc5)cc4)[C@H]3C2)cc1	.	0	113*	78	23	19	12
CCCNC(=O)N1[C@H](C(=O)N2CCCCC2)[C@@H](CO)[C@@H]2Cn3c(ccc(-c4ccc(F)cc4)c3=O)[C@@H]21	.	2	98*	17	-19	-14	6
CN1C(=O)c2cc(NC(=O)c3ccccc3)ccc2OC[C@@H]2O[C@H](CC(=O)NC3CCCC3)CC[C@H]21	.	0	8	.	.	.	.
CN1C(=O)c2cc(NC(=O)c3ccc(Cl)cc3)ccc2OC[C@H]2O[C@H](CC(=O)NCc3cccc(F)c3)CC[C@H]21	.	-1	101*	67	47	1	14
Cc1ccc(-c2ccc3c(c2)O[C@H](CN(C)C(=O)C2CCCCC2)[C@@H](C)CN([C@@H](C)CO)S3(=O)=O)cc1	.	-2	123*	102*	100*	3	104*
CC(C)c1ccc(NC(=O)CSc2nnc(N)s2)cc1	0	.	.	.	.	.	.
OC[C@@H]1Nc2ccc(C3=CCCCC3)cc2[C@@H]2[C@H]1CCN2Cc1nccs1	.	6	.	.	.	.	.
O=C(C[C@@H]1CC[C@@H]2[C@H](COC[C@H](O)CN2C(=O)c2ccncc2)O1)NC1CCC1	.	-2	108*	-16	-86	2	-15
O=C(CSC1CC(=O)N(c2ccc(I)cc2)C1=O)Nc1cccc(F)c1 (stereo unspecified)	0	.	.	.	.	.	.
N#C[C@@H]1[C@@H](c2ccc(C#CC3CCCC3)cc2)[C@H](CO)N1C(=O)Cc1ccccn1	.	-3	.	.	.	.	.
CCn1c(SCC(=O)Nc2cc(Cl)ccc2Cl)nnc1-c1ccc(Cl)cc1	0	.	.	.	.	.	.
O=C(C1CC1)N1CCCCN2[C@H](CO)[C@H](c3ccc(C#CC4CC4)cc3)[C@H]2C1	.	.	82	.	.	.	.
C[C@@H]1CCCCO[C@@H](CN(C)Cc2ccc(C(F)(F)F)cc2)[C@@H](C)CN([C@@H](C)CO)C(=O)c2cc(NC(=O)c3ccncc3)ccc2O1	1	-2	36	.	.	.	.
COCC#Cc1ccc([C@H]2[C@@H](CO)N3CCCCN(Cc4cccnc4)C[C@H]23)cc1	.	1	100*	96*	59	5	14
O=C(/C=C/c1ccc(O)cc1)NCCCCN(CCCN(CCCNC(=O)/C=C/c1ccc(O)cc1)C(=O)/C=C/c1ccc(O)cc1)C(=O)/C=C/c1ccc(O)cc1	0	.	.	.	.	.	.
CC1Sc2ccc(Cl)cc2C(=O)/C1=C/N(C)C (stereo unspecified)	-1	.	.	.	.	.	.
SMILES	IDH1 R132H inh	GASC1 inh	T cruzi growth-1	T cruzi growth-2	T cruzi growth-3	3T3 cytotox	3T3 cytotox 2
Cc1ccc(S(=O)(=O)N(C)C[C@H]2Oc3cc(Br)ccc3S(=O)(=O)N([C@@H](C)CO)C[C@H]2C)cc1	-5	-3	.	.	.	.	.
CCCNC(=O)Nc1ccc2c(c1)OC[C@@H](C)N(C(=O)C1CCOCC1)C[C@H](C)[C@@H](OC)CN(C)C2=O	0	3	-4	.	.	.	.
C[C@@H]1CCCCO[C@@H](CN(C)Cc2ccccc2)[C@H](C)CN([C@@H](C)CO)C(=O)c2cc(NC(=O)NC3CCCCC3)ccc2O1	.	-2	-112	.	.	.	.
[N-]=[N+]=Nc1ccc(NC(=O)c2ccccc2)cc1	0	.	.	.	.	.	.
CCCNC(=O)[C@H]1[C@H](CO)[C@H]2Cn3c(ccc(C4=CCCC4)c3=O)[C@@H]1N2Cc1ccncc1	.	1	99*	41	29	10	10
CCN(C[C@H]1N[C@H](CO)[C@H]1c1ccc(-c2ccc(F)cc2)cc1)C(=O)COC	.	1	-28	.	.	.	.
Cc1ccc(S(=O)(=O)Nc2ccc3c(c2)C(=O)N([C@H](C)CO)C[C@@H](C)[C@@H](CN(C)Cc2ccc4c(c2)OCO4)OCCCC[C@@H](C)O3)cc1	2	-2	?	105*	81	29	102*
COC(=O)[C@H]1CC[C@H](OC(C)=O)[C@]2(C)CC[C@@H](C(C)C)[C@@H](OC(=O)/C=C/c3ccccc3)C12 (stereo partly specified)	0	.	.	.	.	.	.
CCOc1ccc(C)cc1S(=O)(=O)NCC1CCCO1 (stereo unspecified)	0	.	.	.	.	.	.
CCC(=O)N1CC(=O)N2[C@H](CO)[C@H](c3ccc(C#Cc4cccc(OC)c4)cc3)[C@H]2C1	.	-1	.	.	.	.	.
Cc1ccccc1Cn1ccc(NC(=O)c2nn3c(c2Cl)NC(c2ccccc2)CC3C(F)(F)F)n1 (stereo unspecified)	0	.	.	.	.	.	.
CC(C)CC#Cc1ccc2c(c1)O[C@@H](CN(C)Cc1cccc(F)c1)[C@H](C)CN([C@H](C)CO)S2(=O)=O	0	0	50	.	.	.	.
C[C@H]1CCCCO[C@H](CN(C)C(=O)Nc2ccc(C(F)(F)F)cc2)[C@@H](C)CN([C@@H](C)CO)C(=O)c2cc(NC(=O)Nc3ccc(F)cc3)ccc2O1	0	0	101	.	.	.	.
COc1ccccc1S(=O)(=O)N1CC[C@@H]2[C@@H](CO)Nc3ccc(-c4ccccc4F)cc3[C@@H]21	.	-2	?	104*	86	24	41*
O=C(c1ccccn1)N1CC[C@H]2[C@H](CO)Nc3ccc(-c4ccccc4)cc3[C@H]21	.	-2	99*	?	91	-7	-5
